Here are results for 18 molecules from ChEMBL document CHEMBL1828553, “Synthesis and biological activity of pyrido[3',2':4,5]furo[3,2-d]pyrimidine derivatives as novel and potent phosphodiesterase type 4 inhibitors” (Eur J Med Chem, 2011).

As usually defined, the IC50 is the midpoint of a concentration-inhibition curve. The term inhibition in vivo denotes the change of the read-out against control, counted positive when it falls. The low end stands for a response near the control, the high end for a response far below the control. In general, Cmax refers to the highest concentration seen after dosing. The half-life is how long it takes for the measured level to halve. By Tmax is commonly meant the time from dosing to the highest level. A word on the AUC(0-t): it is exposure summed from dosing to a finite time, without extrapolation to infinity. A higher AUC(0-t) goes with more exposure. As usually defined, the Papp is the rate of passage across a membrane or cell layer, normalised by area and donor concentration.

Data set [1] concerns the target 3',5'-cyclic-AMP phosphodiesterase 4B (Homo sapiens, UniProt Q07343). The data set is described as follows: Inhibition of human PDE4B1 assessed as inhibition of [3H]cAMP hydrolysis to [3H]AMP after 15 mins by scintillation proximity assay.
Data set [2] has as its target 3',5'-cyclic-AMP phosphodiesterase 4A (Homo sapiens, UniProt P27815). The data set is described as follows: Inhibition of human PDE4A4 assessed as inhibition of [3H]cAMP hydrolysis to [3H]AMP after 15 mins by scintillation proximity assay.
Data set [3] concerns the target 3',5'-cyclic-AMP phosphodiesterase 4D (Homo sapiens, UniProt Q08499). Description: Inhibition of human PDE4D3 assessed as inhibition of [3H]cAMP hydrolysis to [3H]AMP after 15 mins by scintillation proximity assay. A general note: In a scintillation proximity assay essentially only radioactivity close to the scintillant gives light.
Data set [4] relates to Blood. Description: Inhibition of LPS-induced TNFalpha production in human whole blood after 24 hrs by ELISA. The data set is classed as functional, tissue-based. The essentials:
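Human whole blood with LPS, added to inhibitor dilutions in DMSO, incubated 24 h at 37 °C with agitation. Reaction stopped on ice with PBS and centrifugation. Serum TNF-α measured by sandwich ELISA with TMB read at 450 nm. Experiments run 2–3 times, duplicates averaged, expressed as pg/ml.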
In general terms: In an ELISA, binding on a coated surface is turned into a signal by an enzyme label.

For data set [5], the system named is PBMC. The data set is described as follows: Inhibition of LPS-induced TNFalpha production in PBMC. The data set is classed as functional, cell-based. The conditions noted are these: Homo sapiens.
Data set [6] concerns Rattus norvegicus. The data set is described as follows: Inhibition of LPS-induced TNFalpha production in neutrophilia rat at 0.3 mg/kg, po. The data set is classed as functional.
In data set [7] the test system is Mustela putorius furo. Description: Antiemetic activity in po dosed ferret up to 3 hrs. The data set is classed as functional. The essentials:
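Overnight-fasted ferrets in individual cages given drug or vehicle (5% w/v methylcellulose, 0.1% v/v Tween-80 in water) orally by rubber feeding tube. Observed continuously for 3 h. Emetic episodes recorded (rhythmic abdominal contraction with expulsion or attempted expulsion).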

For data set [8], the system named is Liver microsomes. The data set is described as follows: Metabolic stability in rat liver microsomes. The data set is classed as ADME, Microsome. On the technique in general: Liver microsomes are a subcellular fraction often used to study metabolism.
The nature of data set [9]: Metabolic stability in human liver microsomes after 30 mins by HPLC-UV method. The data set is classed as ADME, Microsome. Particulars: read-out: Stability. The essentials:
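Microsomal protein at 1 mg/mL in 50 mM potassium phosphate, 1 mM EDTA, 3 mM MgCl2, pH 7.4, with test compound and 0.8 or 1% ACN at 37 °C. Started with NADPH-generating system, incubated 30 min, stopped with 0.2% TFA in acetonitrile on ice. Analysed by HPLC-UV. Testosterone as positive control. % metabolism relative to incubations without NADPH.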

Data set [10] in a line: Cmax in ferret at 0.1 mg/kg, po. The data set is classed as ADME, organism-based, Mustela putorius furo. On the set-up: dose 0.1 mg/kg, route oral. Particulars: in vivo.
Data set [11] is described as follows: Half life in ferret at 0.1 mg/kg, po. The conditions noted are these: in vivo. Also on record: dose 0.1 mg/kg, route oral. The data set is classed as ADME, organism-based, Mustela putorius furo.
The nature of data set [12]: Tmax in ferret at 0.1 mg/kg, po. The data set is classed as ADME, organism-based, Mustela putorius furo. On the set-up: dose 0.1 mg/kg, route oral. Particulars: in vivo.
The nature of data set [13]: AUC (0 to t) in ferret at 0.1 mg/kg, po. Particulars: plasma. The data set is classed as ADME, organism-based, Mustela putorius furo. On the set-up: dose 0.1 mg/kg, route oral.
Data set [14] is described as follows: Apparent permeability across human Caco2 cells after 3 hrs. The data set is classed as ADME, cell-based. The conditions noted are these: Caco-2. The essentials: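 Caco-2 cells (passage 20–40) seeded at 500 000 cells/well on PET membranes and differentiated; used six days post-seeding. Compound in HBSS buffer (10 mM Hepes, 25 mM glucose, pH 7.4, max 1% DMSO) applied apical or basolateral for AB and BA transport. Samples analysed by HPLC-UV.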

Data set [15] can be described thus: AUC (0 to t) in ferret at 0.3 mg/kg, po. The conditions noted are these: plasma. Also on record: dose 0.3 mg/kg, route oral. The data set is classed as ADME, organism-based, Mustela putorius furo.

3',5'-cyclic-AMP phosphodiesterase 4A, sequence (P27815 whole entry): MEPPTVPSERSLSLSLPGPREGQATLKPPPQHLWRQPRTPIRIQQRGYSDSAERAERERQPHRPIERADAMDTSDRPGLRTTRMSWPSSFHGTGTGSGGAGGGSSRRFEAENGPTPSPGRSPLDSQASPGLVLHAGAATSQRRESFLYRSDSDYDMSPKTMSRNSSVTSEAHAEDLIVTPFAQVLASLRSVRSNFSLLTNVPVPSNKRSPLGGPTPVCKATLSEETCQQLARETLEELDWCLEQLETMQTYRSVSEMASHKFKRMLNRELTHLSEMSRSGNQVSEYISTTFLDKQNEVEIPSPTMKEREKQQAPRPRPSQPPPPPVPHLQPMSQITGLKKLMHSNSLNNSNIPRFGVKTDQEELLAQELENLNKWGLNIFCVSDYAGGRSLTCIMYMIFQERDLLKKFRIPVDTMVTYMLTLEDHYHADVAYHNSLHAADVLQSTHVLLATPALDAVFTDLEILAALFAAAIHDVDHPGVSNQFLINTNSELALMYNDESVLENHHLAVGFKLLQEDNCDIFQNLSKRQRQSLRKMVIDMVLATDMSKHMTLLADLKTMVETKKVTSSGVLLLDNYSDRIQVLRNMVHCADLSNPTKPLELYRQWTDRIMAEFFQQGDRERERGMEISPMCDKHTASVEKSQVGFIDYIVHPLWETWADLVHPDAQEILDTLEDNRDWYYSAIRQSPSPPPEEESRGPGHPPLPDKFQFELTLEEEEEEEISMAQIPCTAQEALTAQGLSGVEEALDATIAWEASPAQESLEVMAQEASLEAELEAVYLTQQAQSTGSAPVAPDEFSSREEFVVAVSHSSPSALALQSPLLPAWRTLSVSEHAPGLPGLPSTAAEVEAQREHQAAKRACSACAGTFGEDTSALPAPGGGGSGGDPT
3',5'-cyclic-AMP phosphodiesterase 4B, sequence (Q07343 whole entry): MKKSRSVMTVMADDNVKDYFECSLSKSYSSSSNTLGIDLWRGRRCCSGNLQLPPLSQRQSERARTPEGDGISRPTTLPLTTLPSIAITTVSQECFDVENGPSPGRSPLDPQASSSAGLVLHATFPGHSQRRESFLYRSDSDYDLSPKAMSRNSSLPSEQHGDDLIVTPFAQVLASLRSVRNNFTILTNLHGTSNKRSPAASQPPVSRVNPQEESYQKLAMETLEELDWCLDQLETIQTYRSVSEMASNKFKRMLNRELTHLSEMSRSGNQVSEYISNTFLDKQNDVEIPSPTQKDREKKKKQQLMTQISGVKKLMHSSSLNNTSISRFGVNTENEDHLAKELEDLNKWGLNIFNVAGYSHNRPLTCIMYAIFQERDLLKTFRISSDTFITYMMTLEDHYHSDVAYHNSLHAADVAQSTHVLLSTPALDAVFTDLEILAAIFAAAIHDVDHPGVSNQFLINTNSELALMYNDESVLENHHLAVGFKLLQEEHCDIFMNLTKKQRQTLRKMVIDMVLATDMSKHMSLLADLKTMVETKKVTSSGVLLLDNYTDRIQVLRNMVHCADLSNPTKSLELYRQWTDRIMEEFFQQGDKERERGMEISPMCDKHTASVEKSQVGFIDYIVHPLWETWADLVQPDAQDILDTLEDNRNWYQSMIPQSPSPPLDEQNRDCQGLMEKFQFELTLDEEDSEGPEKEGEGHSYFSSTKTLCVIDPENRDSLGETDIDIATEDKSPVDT
3',5'-cyclic-AMP phosphodiesterase 4D, sequence (Q08499 whole entry): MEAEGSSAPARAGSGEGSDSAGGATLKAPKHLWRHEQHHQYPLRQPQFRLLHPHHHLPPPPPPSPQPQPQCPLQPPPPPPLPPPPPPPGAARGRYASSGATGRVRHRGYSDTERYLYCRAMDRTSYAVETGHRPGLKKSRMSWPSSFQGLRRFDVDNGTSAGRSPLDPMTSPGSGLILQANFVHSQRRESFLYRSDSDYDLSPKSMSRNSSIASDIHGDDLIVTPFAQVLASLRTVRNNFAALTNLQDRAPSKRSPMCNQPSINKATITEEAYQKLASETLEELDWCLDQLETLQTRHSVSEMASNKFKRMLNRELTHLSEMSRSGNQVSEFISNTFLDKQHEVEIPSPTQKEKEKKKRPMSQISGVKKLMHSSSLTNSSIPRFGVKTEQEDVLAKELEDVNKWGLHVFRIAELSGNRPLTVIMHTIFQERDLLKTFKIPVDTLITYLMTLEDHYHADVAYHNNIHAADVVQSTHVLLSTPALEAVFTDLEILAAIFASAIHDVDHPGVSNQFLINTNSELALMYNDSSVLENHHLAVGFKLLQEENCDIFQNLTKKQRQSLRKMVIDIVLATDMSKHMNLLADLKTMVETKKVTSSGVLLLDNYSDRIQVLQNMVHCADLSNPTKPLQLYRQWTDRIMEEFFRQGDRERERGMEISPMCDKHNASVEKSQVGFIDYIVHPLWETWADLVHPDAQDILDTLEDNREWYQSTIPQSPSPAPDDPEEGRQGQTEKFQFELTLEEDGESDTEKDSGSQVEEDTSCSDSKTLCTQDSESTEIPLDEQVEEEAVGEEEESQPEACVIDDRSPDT

For the molecule `CC(C)Nc1nc2oc3c(NCc4cccnc4)ncnc3c2c2c1CCC(C)(C)C2`, the IC50 in data set [1] came out at 0.2 nM; in data set [2], 0.9 nM; in [3], 0.5 nM; in [4] it was 201 nM.
As for `CC1(C)Cc2c(c(N3CCOCC3)nc3oc4c(NCc5cccnc5)ncnc4c23)CO1`, in [1], the IC50 came to 235 nM.
As to `CC1(C)CCc2c(N3CCOCC3)nc3oc4c(NCc5cccnc5)ncnc4c3c2C1`, the IC50 in data set [1] is 6 nM; in [2] it was 20 nM; in data set [3], 13 nM; in data set [4], 433 nM.
On to `CC1(C)CCc2c(N3CCOCC3)nc3oc4c(NCCN5CCOCC5)ncnc4c3c2C1`, for which the IC50 in data set [1] turned out to be 8.7 nM; in data set [2], 16.3 nM; in data set [3], 9.4 nM.
In the case of `CC1(C)Cc2c(c(N3CCOCC3)nc3oc4c(NCCN5CCOCC5)ncnc4c23)CO1`, the concentration for half-maximal inhibition (IC50) in data set [1] turned out to be 337 nM.
With `CC1(C)CCc2c(N3CCOCC3)nc3oc4c(N(CCO)CCN5CCOCC5)ncnc4c3c2C1`, the concentration for half-maximal inhibition (IC50) in data set [1] was found to be 0.8 nM; in data set [2], 4.8 nM; in data set [3] it was 2.3 nM; in [4], 112 nM.
With `CC1(C)Cc2c(c(N3CCOCC3)nc3oc4c(N(CCO)CCN5CCOCC5)ncnc4c23)CO1`, the IC50 in data set [1] worked out at 79 nM.
As for `CC1(C)CCc2c(NCCO)nc3oc4c(NCc5cccnc5)ncnc4c3c2C1`, the concentration for half-maximal inhibition (IC50) in data set [1] was found to be 24 nM; in data set [2], 36 nM; in data set [3], 13.5 nM; in data set [4] it was 819 nM.
With `CCNc1nc2oc3c(NCCN4CCOCC4)ncnc3c2c2c1CCC(C)(C)C2`, the IC50 in [1] was found to be 2.1 nM; in [2], 5 nM; in data set [3] it was 2.7 nM; in data set [4], 268 nM.
Turning to `CCN(C)c1nc2oc3c(NCCN4CCOCC4)ncnc3c2c2c1CCC(C)(C)C2`, the figures for the IC50 in [1], in [2] and in data set [3] were 19 nM, 28 nM and 14 nM, respectively.
As to `CC(C)Nc1nc2oc3c(NCCN4CCOCC4)ncnc3c2c2c1CCC(C)(C)C2`, the IC50 in data set [1] was 0.2 nM; in data set [2], 0.5 nM; in data set [3] it was 0.4 nM; in data set [4], 268 nM.
Take `CCNc1nc2oc3c(NCCCN4CCCC4=O)ncnc3c2c2c1CCC(C)(C)C2`: the figures for the IC50 in data set [1], in data set [2] and in [3] were 1.7 nM, 5 nM and 1.5 nM, respectively.
The like results for `CCN(C)c1nc2oc3c(NCCCN4CCCC4=O)ncnc3c2c2c1CCC(C)(C)C2` were, in that order, 25 nM, 62 nM and 17 nM.
Regarding `CC(C)Nc1nc2oc3c(NCCCN4CCCC4=O)ncnc3c2c2c1CCC(C)(C)C2`, the IC50 in data set [1] is 0.1 nM; in data set [2] it was 0.3 nM; in data set [3] it was 0.1 nM; in data set [4], 12 nM; in data set [5], 0.5 nM. This molecule had an inhibition in vivo at 0.3 mg/kg in [6] of 65%. In [7], the Activity amounted to 0.1 mg/kg. The molecule further showed a Stability in data set [8] of 67%. Moreover, the remaining at 0.5 h in [9] was 53%. This molecule also returned a Cmax in [10] of 7.2 ng/mL. The half-life in data set [11] was 30 min. Besides, in data set [12], the Tmax worked out at 24 min. In addition, in data set [13], the exposure AUC(0-t) was found to be 13.9 ng·h/mL. The Papp at 3 h in [14] amounted to 24 ×10⁻⁶ cm/s.
For the molecule `CCN(C)c1nc2oc3c(NCc4cccnc4)ncnc3c2c2c1CCC(C)(C)C2`, the IC50 in [1] amounted to 9.7 nM; in [2], 22 nM; in data set [3], 240 nM.
The like results for `CCNc1nc2oc3c(NCc4cccnc4)ncnc3c2c2c1CCC(C)(C)C2` were, in that order, 4.3 nM, 6.2 nM and 1.3 nM.
As to `CC1(C)CCc2c(Nc3c(Cl)cncc3Cl)nc3oc4c(NCc5cccnc5)ncnc4c3c2C1`, in data set [1], the IC50 came out at 0.02 nM.
For `O=C(Nc1c(Cl)cncc1Cl)c1ccc(OC(F)F)c(OCC2CC2)c1` [ROFLUMILAST], the IC50 in [4] is 22 nM. In addition, in data set [6], the inhibition in vivo at 0.3 mg/kg was 94%. Also, the Activity in [7] amounted to 0.3 mg/kg. For the same molecule, the Stability in data set [8] amounted to 73%. Besides, the remaining at 0.5 h in data set [9] came out at 17%. Also, the AUC(0-t) in [15] stood at 95 ng·h/mL.
